Data from ChEMBL document CHEMBL1152715, “13-Methyl-substituted des-C,D analogs of (20S)-1alpha,25-dihydroxy-2-methylene-19-norvitamin D3 (2MD): synthesis and biological evaluation” (Bioorg Med Chem, 2009).
pEC50, pKi: −log10 of the molar value.

Tests used:
Vitamin D3 receptor [1] = molecular target: T1, Vitamin D3 receptor (Rattus norvegicus, UniProt P13053); assay: Activity at VDR in rat ROS 17/2.8 cells assessed as transcriptional activation of 24-hydroxylase gene promoter after 16 hrs by luciferase reporter gene assay; assay type: cell-based
T1 sequence (P13053 whole entry): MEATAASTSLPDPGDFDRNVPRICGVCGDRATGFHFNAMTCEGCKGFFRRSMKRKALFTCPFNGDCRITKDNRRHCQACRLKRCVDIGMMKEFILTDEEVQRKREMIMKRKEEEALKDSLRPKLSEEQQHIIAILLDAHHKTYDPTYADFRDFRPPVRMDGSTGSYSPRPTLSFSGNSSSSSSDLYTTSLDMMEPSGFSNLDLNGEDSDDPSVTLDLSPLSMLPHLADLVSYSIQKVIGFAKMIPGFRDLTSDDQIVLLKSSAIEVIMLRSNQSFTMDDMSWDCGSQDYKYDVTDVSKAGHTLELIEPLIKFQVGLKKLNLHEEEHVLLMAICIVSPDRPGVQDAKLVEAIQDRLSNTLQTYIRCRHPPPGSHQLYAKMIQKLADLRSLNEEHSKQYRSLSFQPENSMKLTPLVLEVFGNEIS
How it was run: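 ROS 17/2.8 rat osteosarcoma cells stably transfected with a 24-hydroxylase promoter–luciferase reporter were dosed over a concentration range and harvested 16 h later. Luciferase was read on a luminometer.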

HL-60 [2] = assay: Induction of cell differentiation of human HL60 cells to monocytes by NBT reduction assay; assay type: functional, cell-based
Rattus norvegicus [3] = assay: Effect on bone calcium mobilization in vitamin D-deficient weanling rat assessed as increase in serum calcium level at 5.7 ug/kg, ip administered as 7 consecutive daily doses measured 24 hrs after last dose relative to untreated control; assay type: functional
How it was run: (§1)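 Weanling male rats were fed a 0.47% Ca diet for 1 week, then a 0.02% Ca diet for 3 weeks. In the final week they received daily intraperitoneal doses for 7 days in 0.1 mL propylene glycol/ethanol (95:5); controls got vehicle. There were 5–6 rats per group. Serum Ca and the intestinal serosal/mucosal Ca ratio were compared with vehicle.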

HL-60 [4] = assay: Ratio of EC50 of drug to EC50 of 1-alpha,25-(OH)2D3 for induction of cell differentiation of human HL60 cells to monocytes by NBT reduction assay
Vitamin D3 receptor [5] = molecular target: T1, Vitamin D3 receptor; assay: Displacement of [3H]1-alpha,25-(OH)2D3 from rat recombinant full length VDR
How it was run: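 It was incubated overnight on ice with 1 nM (final) [3H]1α,25-(OH)2D3 plus unlabeled competitor, ethanol <10%. Bound ligand was collected on hydroxylapatite, washed and scintillation counted. […] Runs were in duplicate.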

Rattus norvegicus [6] = assay: Effect on bone calcium mobilization in vitamin D-deficient weanling rat assessed as increase in serum calcium level at 1.9 ug/kg, ip administered as 7 consecutive daily doses measured 24 hrs after last dose relative to untreated control; assay type: functional; how it was run: as §1
Rattus norvegicus [7] = assay: Effect on bone calcium mobilization in vitamin D-deficient weanling rat assessed as increase in serum calcium level at 22.8 ug/kg, ip administered as 7 consecutive daily doses measured 24 hrs after last dose relative to untreated control; assay type: functional; how it was run: as §1
Rattus norvegicus [8] = assay: Effect on bone calcium mobilization in vitamin D-deficient weanling rat assessed as increase in serum calcium level at 55 ug/kg, ip administered as 7 consecutive daily doses measured 24 hrs after last dose relative to untreated control; assay type: functional; how it was run: as §1
Rattus norvegicus [9] = assay: Effect on calcium transport in vitamin D-deficient weanling rat intestine assessed as increase in ratio of serosal to mucosal calcium level at 5.5 ug/kg, ip administered as 7 consecutive daily doses measured 24 hrs after last dose; assay type: functional; how it was run: as §1
Rattus norvegicus [10] = assay: Effect on calcium transport in vitamin D-deficient weanling rat intestine assessed as increase in ratio of serosal to mucosal calcium level at 55 ug/kg, ip administered as 7 consecutive daily doses measured 24 hrs after last dose; assay type: functional; how it was run: as §1
Rattus norvegicus [11] = assay: Effect on calcium transport in vitamin D-deficient weanling rat intestine assessed as increase in ratio of serosal to mucosal calcium level at 165 ug/kg, ip administered as 7 consecutive daily doses measured 24 hrs after last dose; assay type: functional; how it was run: as §1
Rattus norvegicus [12] = assay: Effect on bone calcium mobilization in vitamin D-deficient weanling rat assessed as increase in serum calcium level at 165 ug/kg, ip administered as 7 consecutive daily doses measured 24 hrs after last dose relative to untreated control; assay type: functional; how it was run: as §1
Rattus norvegicus [13] = assay: Effect on bone calcium mobilization in vitamin D-deficient weanling rat assessed as increase in serum calcium level at 5.5 ug/kg, ip administered as 7 consecutive daily doses measured 24 hrs after last dose relative to untreated control; assay type: functional; how it was run: as §1

Structure (SMILES) | pEC50 (Vitamin D3 receptor [1]) | pEC50 (HL-60 [2]) | pKi (Vitamin D3 receptor [5]) | fold change (FC) (Rattus norvegicus [3]) | Ratio EC50 (HL-60 [4]) | fold change (FC) (Rattus norvegicus [6]) | fold change (FC) (Rattus norvegicus [7]) | fold change (FC) (Rattus norvegicus [8]) | Ratio (Rattus norvegicus [9]) | Ratio (Rattus norvegicus [10]) | Ratio (Rattus norvegicus [11]) | fold change (FC) (Rattus norvegicus [12]) | fold change (FC) (Rattus norvegicus [13])
C=C1[C@H](O)CC(=C/C=C/C/C(C)=C/[C@@H](C)CCCC(C)(C)O)C[C@H]1O | < 7.00 | < 6.00 | 7.22 | – | >333 | – | – | – | – | – | – | – | –
C=C1[C@H](O)CC(=C/C=C\C/C(C)=C/[C@@H](C)CCCC(C)(C)O)C[C@H]1O | < 7.00 | < 6.00 | < 6.00 | – | >333 | – | – | – | – | – | – | – | –

Continued by rising pEC50 (Vitamin D3 receptor [1]), values first:

pEC50 (Vitamin D3 receptor [1]) | pEC50 (HL-60 [2]) | pKi (Vitamin D3 receptor [5]) | Structure (SMILES) | fold change (FC) (Rattus norvegicus [3]) | Ratio EC50 (HL-60 [4]) | fold change (FC) (Rattus norvegicus [6]) | fold change (FC) (Rattus norvegicus [7]) | fold change (FC) (Rattus norvegicus [8]) | Ratio (Rattus norvegicus [9]) | Ratio (Rattus norvegicus [10]) | Ratio (Rattus norvegicus [11]) | fold change (FC) (Rattus norvegicus [12]) | fold change (FC) (Rattus norvegicus [13])
7.05 | 6.52 | 8.00 | C=C1[C@H](O)CC(=C/C=C/C[C@@H](C)C[C@@H](C)CCCC(C)(C)O)C[C@H]1O | – | 100 | – | – | -0.2 | 0.4 | -0.5 | -0.9 | -0.1 | -0.2
7.30 | 6.52 | 7.30 | C=C1[C@H](O)CC(=C/C=C/CCC[C@@H](C)CCCC(C)(C)O)C[C@H]1O | 0.1 | 100 | -0.2 | 0.2 | – | – | – | – | – | –
8.52 | 8.22 | 7.52 | C=C1[C@H](O)CC(=C/C=C/C[C@H](C)C[C@@H](C)CCCC(C)(C)O)C[C@H]1O | – | 2 | – | – | – | – | – | – | – | –
